≈ marks a conversion by molar mass, not a printed value. Each block holds one compound with its values, some of them ahead of it.
How the values were obtained:
[1] = test system: E coli K12 biofilm; test: Biofilm formation inhibition, crystal violet staining; type: cell-based, Escherichia coli; conditions: at 2 ug/mL
[2] = test system: Candida albicans ATCC 90028; type: cell-based; conditions: ATCC 90028, pH 7
[3] = test system: Cryptococcus neoformans var. grubii H99 ATCC 20882; type: cell-based; conditions: ATCC 20882, pH 7
[4] = Zeta potential; type: physicochemical; conditions: Aqueous solution of 2 mmolar concentration in pH 7
[5] = test system: Staphylococcus aureus ATCC 43300 MRSA; type: cell-based; conditions: ATCC 43300, pH 7
[6] = test system: HaCaT (Immortalized Human Keratinocyte); type: cell-based; conditions: 24 h
[7] = test system: Psedomonas aeruginosa ATCC 27853; type: cell-based, Pseudomonas aeruginosa; conditions: ATCC 27853, pH 7
[8] = test system: Klebsiella pneumoniae ATCC 700603; type: cell-based; conditions: ATCC 700603, pH 7
[9] = test system: HCEC (Immortalized Human Colonic Epithelial Cell); type: cell-based; conditions: 24 h
[10] = test system: Escherichia coli ATCC 25922; type: cell-based; conditions: ATCC 25922, pH 7
[11] = test system: Acinetobacter baumannii ATCC 19606; type: cell-based; conditions: ATCC 19606, pH 7
[12] = test system: S. aureus JE2 biofilm; test: Biofilm formation inhibition, crystal violet staining; type: cell-based, Staphylococcus aureus; conditions: at MIC
Procedure, shortened: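 S. aureus JE2 initial inocula were exposed to test compound in two-fold dilutions from 16 to 4 μg/mL, with vancomycin or gentamicin at 4 to 1 μg/mL as comparators. Biofilm formed was quantified by crystal violet staining.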

SMILES: CNC(C)C1CCC(N)C(OC2C(N)CC(N)C(OC3OCC(C)(O)C(NC)C3O)C2O)O1 (stereo not shown) [Gen, Gentamicin]
reduction of E coli biofilm formation [1]: about 54. 3%

MIC Ca (C. albicans ATCC 90028) [2]: >32 µg/mL
MIC Cn (C. neoformans var. grubii H99 ATCC 20882) [3]: >32 µg/mL
Zeta potential [4]: 18.83 ± 1.69 mV
MIC Sa (S. aureus ATCC 43300 MRSA) [5]: >32 µg/mL
MIC Pa (P. aeruginosa ATCC 27853) [7]: >32 µg/mL
MIC Kp (K. pneumoniae ATCC 700603) [8]: >32 µg/mL
MIC Ec (E. coli ATCC 25922) [10]: >32 µg/mL
MIC Ab (A. baumannii ATCC 19606) [11]: >32 µg/mL
SMILES: CCCCCCCC(=O)NCCCC[C@H](NC(=O)CCCCCCC)C(=O)N[C@@H](CCCCN)C(=O)N[C@@H](CCCCN)C(=O)N[C@@H](CCCCN)C(=O)N[C@@H](CCCCN)C(=O)N[C@@H](CCCCN)C(N)=O [PA 8]
IC50 HaCaT [6]: 40.4 µg/mL (≈ 38.9 µM)
IC50 HCEC [9]: 19.3 µg/mL (≈ 18.6 µM)

Zeta potential [4]: 41.40 ± 1.05 mV
SMILES: CCCCCCCCCCCCCCCCCC(=O)NCCCC[C@H](NC(=O)CCCCCCCCCCCCCCCCC)C(=O)N[C@@H](CCCCN)C(=O)N[C@@H](CCCCN)C(=O)N[C@@H](CCCCN)C(=O)N[C@@H](CCCCN)C(=O)N[C@@H](CCCCN)C(N)=O [PA 9]

SMILES: CN[C@H](CC(C)C)C(=O)N[C@H]1C(=O)N[C@@H](CC(N)=O)C(=O)N[C@H]2C(=O)N[C@H]3C(=O)N[C@H](C(=O)N[C@H](C(=O)O)c4cc(O)cc(O)c4-c4cc3ccc4O)[C@H](O)c3ccc(c(Cl)c3)Oc3cc2cc(c3O[C@@H]2O[C@H](CO)[C@@H](O)[C@H](O)[C@H]2O[C@H]2C[C@](C)(N)[C@H](O)[C@H](C)O2)Oc2ccc(cc2Cl)[C@H]1O [Van, Vancomycin]
reduction of MRSA biofilm formation [12]: up to 92.80 ± 0.68%
